Published values of several laboratories.
Protocols differ between the studies behind these lines.
Target: Mu-type opioid receptor (OPRM1, Homo sapiens, UniProt P35372)

| SMILES | assay | system | setting | measurement | value |
| --- | --- | --- | --- | --- | --- |
| Clc1ccc2c(C3CCN(CCc4c[nH]c5ccccc45)CC3)c[nH]c2c1 | ligand displacement, radioligand |  | 10 µM | inhibition | 93% |
| COc1ccsc1CNCC[C@@]1(c2ccccn2)CCOC2(CCCC2)C1 | β-arrestin recruitment, agonist |  |  | Emax | < 50% |
| CN1CCN(c2cc(-c3ccncc3)c(-c3ccc4ccccc4c3)nn2)CC1 | calcium signal, agonist | OPRM1 | 12.5 µM | activation | 0.3% |
| COc1ccc2c(c1)O[C@H](c1ccc(OC)c(OC)c1)C[C@@H]2NC(=O)C1(c2ccc3c(c2)OC(F)(F)O3)CC1 | cell-free assay |  | 10 µM | inhibition | 6.01% |
| c1ccc(C(NCCNC(c2ccccc2)c2ccccc2)c2ccccc2)cc1 | ligand displacement |  | 10 µM | inhibition | 21% |
| CC1(C)SSC(C)(C)[C@@H](NC(=O)[C@@H](N)Cc2ccc(O)cc2)C(=O)NCC(=O)N[C@@H](Cc2ccccc2)C(=O)N2CCN(CC2)C(=O)[C@H](Cc2ccccc2)NC(=O)CNC(=O)[C@@H]1NC(=O)[C@@H](N)Cc1ccc(O)cc1 | cAMP, agonist, luciferase | HEK293 |  | Emax | 86% |
| C[C@H](C(=O)N[C@H]1COc2ccccc2[C@@H]1S(C)(=O)=O)c1ccc(F)cc1 | ligand displacement |  | 10 µM | inhibition | -8% |
| CCN(CC)CCCC[C@H](NC(=O)[C@H](CC(C)C)NC(=O)[C@H](C)NC(=O)[C@H](Cc1ccccc1)NC(=O)c1ccc(C(C)(C)C)cc1)C(=O)N[C@@H](CO)C(=O)OC | ligand displacement, radioligand |  | 10 µM | remaining binding | 48.6% |
| CC[C@@H]1CN2CC[C@@]3(O)C(=Nc4cccc(OC)c43)[C@@H]2C[C@@H]1/C(=C\OC)C(=O)OC | β-arrestin recruitment, agonist |  |  | Emax | < 50% |
| CC1=C(C#N)C(c2ccc3[nH]nc(C)c3c2)C(C#N)=C(C)N1 | ligand displacement |  | 10 µM | inhibition | 2.64% |
| CCCCC/C=C\C/C=C\C/C=C\C/C=C\CCCC(=O)O | ligand displacement, radioligand |  | 10 µM, cell membranes | inhibition | 80% |
| CC(C)N1CCC[C@H]1CNC(=O)c1cn(C2CCCC2)c(=O)c2c1c1ccccc1n2C | ligand displacement, radioligand |  | 10 µM | inhibition | 5% |
| COc1ccsc1CNCC[C@@]1(c2ccccn2)CCOC2(CCCC2)C1 | β-arrestin recruitment, agonist | HEK-293T |  | Emax | < 5% |
| CN(C)C(=O)Cn1cc(-c2nc(C3(c4ccc(-c5cnc(N)nc5)cc4)CC3)no2)cn1 | cell-free assay |  | 10 µM | inhibition | 12.6% |
| COCc1c(-c2cc3cc(C)cc(OC)c3s2)c2c(N)ncnn2c1CN1CCNC(=O)C1 | ligand displacement, radioligand |  | 10 µM | inhibition | 31% |
| Nc1ncc(-c2nc(N3CCOCC3)nc(N3CCOCC3)n2)c(C(F)F)n1 | cell-free assay, radioligand |  | 10 µM | remaining signal | 104% |
